Sampled rows, rich in hits. Any-hit rate of the full collection: about 3.3%.
rCAG binder = r(CAG) repeat RNA binding. AID 651821. inhibition, % at 3 µM. TO-PRO-1 dye displacement fluorescence. hit rate 1.3% among 370,000;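 active = inhibition above the plate cutoff, the mean of all test compounds on that plate plus 3 SD, cut at about 35% in these data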;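 also: higher means more dye released from RNA so lower well fluorescence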
HTRA1 inhibitor = HTRA1 (human) protease inhibition; recombinant HTRA1, FP-rhodamine activity-based probe, fluorescence polarization; Q92743; inhibition, % at 5.96 µM; AID 504803; hit rate 0.5% among 340,000; in the data active = inhibition above about 36%
SIAE inh = blocks human sialic acid acetylesterase. inhibition, % at 9.66 µM. hit rate 0.69% among 370,000. SIAE FP-Rh probe binding, fluorescence polarization. AID 1053197;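 active = inhibition above a cutoff: mean of compounds within the control limits plus 3 SD of those, cut at about 17% in these data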
Target sequence (Q9HAT2 whole entry, looked up): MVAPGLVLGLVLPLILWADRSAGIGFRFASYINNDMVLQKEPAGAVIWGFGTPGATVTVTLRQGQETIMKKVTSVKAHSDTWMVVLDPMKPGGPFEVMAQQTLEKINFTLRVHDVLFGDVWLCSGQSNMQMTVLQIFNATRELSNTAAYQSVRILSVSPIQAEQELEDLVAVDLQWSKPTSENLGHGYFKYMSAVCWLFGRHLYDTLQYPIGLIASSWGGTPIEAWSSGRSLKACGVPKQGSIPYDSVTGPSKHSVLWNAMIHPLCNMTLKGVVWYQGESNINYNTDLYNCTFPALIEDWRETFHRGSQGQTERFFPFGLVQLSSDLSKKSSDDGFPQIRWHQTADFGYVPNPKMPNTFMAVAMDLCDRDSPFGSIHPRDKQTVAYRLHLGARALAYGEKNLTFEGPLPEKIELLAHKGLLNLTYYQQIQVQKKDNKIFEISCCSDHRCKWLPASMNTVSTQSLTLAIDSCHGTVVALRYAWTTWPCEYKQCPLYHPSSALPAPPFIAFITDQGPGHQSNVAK
PRMT1 inh = blocks human protein arginine methyltransferase 1. Q99873. recombinant PRMT1, activity-based probe fluorescence polarization. inhibition, % at 2.79 µM. hit rate 1.3% among 370,000. AID 652257;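 active = inhibition above about 21% made by adding two undisclosed values, limit read from the data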
ABHD4 inh = inhibitors of mouse ABHD4; Q8VD66; purified mABHD4, FP-Rh probe fluorescence polarization; inhibition, % at 8.92 µM; hit rate 0.54% among 370,000; AID 720543;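 active = inhibition exceeding the mean over every tested compound plus 3 SD, cut at about 30% in these data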
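Assay system: mouse ABHD4 enzyme, wild type / Also added: fluorescent activity-based probe FP-Rh / Doses: single nominal dose of 8.92 µM, 0.89% DMSO final / Timing: 45 min compound pre-incubation plus 60 min probe step, 25 °C / Signal: FP readout, ex 525 nm / em 598 nm / Control set: S159A mutant/DMSO as 100%, compound-well median as 0%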
HTRA1 inh conf = HTRA1 (human) inhibition, confirmation; shares compounds with HTRA1 inhibitor; recombinant HTRA1, FP-rhodamine activity-based probe, fluorescence polarization; inhibition, % at 5.96 µM; hit rate 66% among 1,600; AID 540248;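 active = mean inhibition over three repeats above a set limit taken from the earlier primary screen, cut at about 37% in these data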;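 also: inhibitors block probe binding so polarization drops and inhibition rises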
rCAG binder conf = r(CAG) RNA repeat binding, confirmation. TO-PRO-1 dye displacement fluorescence. hit rate 70% among 4,300. shares compounds with rCAG binder. inhibition, % at 3 µM. AID 652065;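 active = inhibition above a per-plate cutoff, the mean inhibition of sample wells plus 3 SD, cut at about 35% in these data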;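 also: loss of TO-PRO-1 fluorescence as compound displaces dye from 1x1 AA loop RNA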
DNA CAG counter = disrupts DNA CAG TO-PRO-1 complex, flagging rCAG hits; AID 652068; d(CAG) DNA oligo TO-PRO-1 dye displacement, fluorescence; hit rate 94% among 4,300; inhibition, % at 3 µM; shares compounds with rCAG binder;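 active = inhibition above its plate's cutoff, the mean test-well inhibition plus 3 SD, cut at about 4.8% in these data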;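 also: hits displace the dye from DNA and so lower well fluorescence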
PRMT1 confirm = PRMT1 (human) inhibition, FP confirmation; AID 687036; inhibition, % at 2.79 µM; hit rate 42% among 3,300; recombinant His-PRMT1, activity-based probe fluorescence polarization; shares compounds with PRMT1 inh;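 active = mean inhibition across replicates above the hit cutoff derived for the earlier primary screen, cut at about 22% in these data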
ABHD4 confirm = ABHD4 (mouse) inhibition, FP confirmation | shares compounds with ABHD4 inh | purified mABHD4, FP-Rh probe fluorescence polarization | AID 720658 | inhibition, % at 8.92 µM | hit rate 55% among 1,800;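 active = mean inhibition across replicates above the hit cutoff set in the primary screen, cut at about 30% in these data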
Large screens that a line does not name were inactive (follow-up assays come after a bar, where shown).

Cc1ccc(Nc2ccc(N)cc2S(=O)(=O)O)cc1	rCAG binder 36, HTRA1 inhibitor 80, PRMT1 inh 33, ABHD4 inh 65 | HTRA1 inh conf inactive | rCAG binder conf inactive | DNA CAG counter 7.2 | PRMT1 confirm inactive | ABHD4 confirm inactive
COc1ccc(CN2C/C(=C/C3=CCCCC3)N(C(=O)OCc3ccccc3)C2=N)c(OC)c1	none (no result: HTRA1 inhibitor)
CCOC(=O)C1=C(CSc2nc(-c3ccccc3)ccc2C#N)OC(N)=C(C#N)C1c1ccccc1 (stereo unspecified)	none
CCCSc1nnc(-c2cccc(S(=O)(=O)N(C)C)c2)n1-c1cc(OC)ccc1OC	none
COc1cccc(N=Nc2ccc(O)c3ncccc23)c1	HTRA1 inhibitor 76, ABHD4 inh 43 | HTRA1 inh conf 67 | ABHD4 confirm 48
CC(C)NC(=O)N[C@@H]1C[C@@H]2O[C@H](CO)CC[C@@H]2O[C@@H]1CCc1ccc(-c2ccccc2F)cc1	none (no result: HTRA1 inhibitor)
CC[C@@H]1C=C(C(=O)O)[C@H](c2ccc(F)cc2)N1S(=O)(=O)c1ccc(C)cc1	none
COC(=O)c1ccc(-n2c(C)cc(C(=O)COC(=O)C3=COCCO3)c2C)cc1	none
CC(=O)N1CCC(=NNC(=O)c2cc3ccccc3cc2O)CC1	HTRA1 inhibitor 51, ABHD4 inh 34 | HTRA1 inh conf inactive | ABHD4 confirm inactive
O=C(Cc1ccc(Cl)cc1)N/N=C/c1ccc(O)c(O)c1	HTRA1 inhibitor 63, ABHD4 inh 33 | HTRA1 inh conf 68 | ABHD4 confirm inactive
CN1C(=O)C[C@@](C#N)(C(=O)N2CCOCC2)[C@H]1c1ccccc1	none (no result: HTRA1 inhibitor)
Cc1cccc(N/N=C/c2ccc(O)c(O)c2O)c1	rCAG binder 43, HTRA1 inhibitor 59, PRMT1 inh 33, ABHD4 inh 36 | HTRA1 inh conf 62 | rCAG binder conf 43 | DNA CAG counter 16 | ABHD4 confirm 35
Cc1ccccc1NC(=O)c1cc(-c2ccco2)nc2ccccc12	none (no result: HTRA1 inhibitor)
CCCCCCCCCCCCCCCC[n+]1cccc2ccccc21	HTRA1 inhibitor 64, ABHD4 inh 37 | HTRA1 inh conf 71 | ABHD4 confirm 54
Cc1ccccc1C(=O)Nc1nnc(-c2ccc(F)cc2)o1	none
CCc1c(-c2ccccc2F)ncn1CCc1ccccc1OC	none (no result: HTRA1 inhibitor)
COc1ccc(C)cc1N=Nc1ccc(O)c2ncccc12	HTRA1 inhibitor 86, ABHD4 inh 36 | HTRA1 inh conf 64 | ABHD4 confirm 39
CCOC(=O)C(C)(C)CC#CCN(CC#Cc1ccccc1)S(=O)(=O)c1ccc(C)cc1	none (no result: HTRA1 inhibitor)
NS(=O)(=O)c1cccnc1Nc1ccc(Cl)c(Cl)c1	none
O=[N+]([O-])c1cc(-c2ccc(/C=N/c3nc4ccccn4c3-c3ccco3)o2)ccc1Cl	HTRA1 inhibitor 37, PRMT1 inh 41, ABHD4 inh 46 | HTRA1 inh conf 46 | PRMT1 confirm inactive | ABHD4 confirm inactive
CC1(C)CC(=O)C=C(c2ccc3[nH]ccc3c2)C1	none
CC(=O)N1C[C@@H](CO)[C@@H](N(C)C(=O)/C=C/c2ccccc2)C[C@H]1c1ccccc1	none (no result: HTRA1 inhibitor)
O=C(c1cc(Br)cc(Br)c1)N1CCC(Oc2cccnc2)CC1	none (no result: HTRA1 inhibitor)
FC(F)c1nc2ccccc2[nH]1	none
O=C1CCCC2=C1C(c1ccc(O)c(O)c1)Nc1ccc3ccccc3c12 (stereo unspecified)	HTRA1 inhibitor 64, ABHD4 inh 32 | HTRA1 inh conf 72 | ABHD4 confirm inactive
Nc1ccc2ccccc2c1N=Nc1ccccc1	HTRA1 inhibitor 59, ABHD4 inh 39 | HTRA1 inh conf 53 | ABHD4 confirm 39
COc1ccc(C2OC34CCCCC3C(C#N)(C#N)C2(C#N)C(=N)O4)cc1 (stereo unspecified)	HTRA1 inhibitor 36, ABHD4 inh 34 | HTRA1 inh conf 43 | ABHD4 confirm 52
CC(=O)c1ccc2c(c1)N(C)c1ccccc1S2	none
CC(C)N=c1cc2n(-c3ccc(Cl)cc3)c3ccccc3nc-2cc1Nc1ccc(Cl)cc1	HTRA1 inhibitor 70, ABHD4 inh 61 | HTRA1 inh conf 51 | ABHD4 confirm 78
CCOC(=O)C(C(C)=O)c1c(Br)c(O)c(O)c2c(C(=O)c3ccc(C)cc3)coc12 (stereo unspecified)	HTRA1 inhibitor 69, PRMT1 inh 40, ABHD4 inh 32 | HTRA1 inh conf 78 | PRMT1 confirm inactive | ABHD4 confirm 38
Fc1cccc(Cl)c1C1Nc2cccc3cccc(c23)N1	HTRA1 inhibitor 50, PRMT1 inh 33, ABHD4 inh 57 | HTRA1 inh conf inactive | PRMT1 confirm 27 | ABHD4 confirm 48
CCN(CC)CCC(c1ccc(N(C)C)cc1)c1c(O)cc(OC)cc1OC (stereo unspecified)	none
O=C(Cn1c(-c2cncs2)nc2ccccc21)NCc1cccs1	none (no result: HTRA1 inhibitor)
CC1CCC/C(=C\Nc2ccc(O)cc2)C1=O (stereo unspecified)	HTRA1 inhibitor 39, ABHD4 inh 44 | HTRA1 inh conf inactive | ABHD4 confirm inactive
CC(C)(C)c1ccc(O)c(N=Cc2cc3c(cc2[N+](=O)[O-])OCO3)c1	HTRA1 inhibitor 39, ABHD4 inh 49 | HTRA1 inh conf inactive | ABHD4 confirm 40
Cc1cc(=O)c2c(o1)C(=O)c1occc1C2=O	HTRA1 inhibitor 46, PRMT1 inh 36, ABHD4 inh 58 | HTRA1 inh conf inactive | PRMT1 confirm 26 | ABHD4 confirm 61
O=C1CC(N2CCN(C3CC(=O)N(CCc4ccccc4)C3=O)CC2)C(=O)N1CCc1ccccc1 (stereo unspecified)	none
O=c1oc2ccccc2c(O)c1Cc1cc(Cl)c2cccnc2c1O	HTRA1 inhibitor 52, ABHD4 inh 33 | HTRA1 inh conf 54 | ABHD4 confirm inactive
O=C(CSC(=S)N1CCOCC1)c1cc2ccccc2oc1=O	none (no result: rCAG binder, SIAE inh, PRMT1 inh, ABHD4 inh)
CCc1ccc(S(=O)(=O)/N=C2\C=C(Nc3cccc(C(=O)O)c3)C(=O)c3ccccc32)cc1	rCAG binder 81, HTRA1 inhibitor 70, ABHD4 inh 65 | HTRA1 inh conf 66 | rCAG binder conf 76 | DNA CAG counter 37 | ABHD4 confirm 84
COc1ccc(S(=O)(=O)Nc2cccc(F)c2)cc1C	none
